Bioassay records from PubChem BioAssay.
The list is not random: actives were taken first. Their share in the collection is about 2%.
CXCR6 block – blocks human CXCR6 beta-arrestin recruitment | O00574 | CHO-K1 PathHunter CXCR6 beta-arrestin, luminescence | inhibition, % at 20 µM | actives 0.36% (n = 360,000); in the data active = inhibition above about 34%, passing the limit was not always enough;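 also: antagonist mode with CXCL16 agonist at 10 nM final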
APJ antag – blocks the human apelin receptor APJ | inhibition, % at 20 µM | actives 0.32% (n = 330,000) | AID 2521 | CHO-K1 APJ beta-arrestin complementation, luminescence | P35414;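 active = inhibition above about 40% at 20 µM, limit read from the data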;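 also: cells challenged with 10 nM apelin-13 agonist together with compound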
Target sequence (P35414 whole entry, looked up): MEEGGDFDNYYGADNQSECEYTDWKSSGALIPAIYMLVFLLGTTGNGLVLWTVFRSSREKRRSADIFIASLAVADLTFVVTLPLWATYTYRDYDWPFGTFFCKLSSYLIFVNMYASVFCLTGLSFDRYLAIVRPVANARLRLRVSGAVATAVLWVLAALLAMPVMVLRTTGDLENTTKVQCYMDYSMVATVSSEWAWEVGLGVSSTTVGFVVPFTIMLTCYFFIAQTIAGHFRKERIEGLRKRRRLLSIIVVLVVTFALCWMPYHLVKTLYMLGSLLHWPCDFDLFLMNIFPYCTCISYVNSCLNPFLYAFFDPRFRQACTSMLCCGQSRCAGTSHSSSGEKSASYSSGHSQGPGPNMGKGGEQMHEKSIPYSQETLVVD
EBI2 block – EBI2 (human) antagonism. P32249. EBI2 beta-arrestin recruitment, luminescence, 7a,25-OHC stimulated. inhibition, % at 5 µM. actives 0.81% (n = 360,000). AID 651636; in the data active = inhibition above about 38%;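 also: enzyme fragment complementation signal reports receptor beta-arrestin coupling in cells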
FXN GAA850 act – frataxin GAA850 promoter activation. actives 0.56% (n = 360,000). HEK293 lucGAA850 FXN promoter luciferase reporter, 24 h; percent of 10 µM SAHA response. activation, % at 6 µM;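 active = activation above the average of all compounds screened plus 3 SD, cutoff fixed separately per campaign, cut at about 7.5% in these data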
CCR6 antag – CCR6 (human) receptor antagonism; P51684; CHO-K1 CCR6 PathHunter beta-arrestin, luminescence, CCL20-stimulated; inhibition, % at 20 µM; actives 0.49% (n = 340,000); AID 493098;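 active = compounds whose inhibition of the agonist-driven luminescence signal at 20 µM reaches about 50%, limit read from the data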;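 also: cells stimulated with CCL20 at 14 nM final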
Target sequence (P51684 whole entry, looked up): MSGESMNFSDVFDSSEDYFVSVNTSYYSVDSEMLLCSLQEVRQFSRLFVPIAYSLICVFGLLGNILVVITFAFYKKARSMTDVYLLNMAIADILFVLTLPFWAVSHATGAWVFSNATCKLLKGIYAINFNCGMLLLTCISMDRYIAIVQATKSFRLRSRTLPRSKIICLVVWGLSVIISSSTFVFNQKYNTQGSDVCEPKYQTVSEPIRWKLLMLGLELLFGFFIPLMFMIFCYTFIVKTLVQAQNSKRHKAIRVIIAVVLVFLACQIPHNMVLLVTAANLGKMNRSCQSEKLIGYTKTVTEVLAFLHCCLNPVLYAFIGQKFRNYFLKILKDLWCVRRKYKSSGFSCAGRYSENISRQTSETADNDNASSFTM
APJ ag – activates the human apelin receptor APJ; activation, % at 20 µM; CHO-K1 APJ PathHunter beta-arrestin, luminescence; 0% DMSO wells, 100% apelin; actives 0.11% (n = 330,000); P35414;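 active = activation more than six SD over the plate average, tested at 20 µM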
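Material: CHO-K1 APJ beta-arrestin complementation cell line; Input: cell density 1000 per well; Incubation: compound stimulation 90 min at 25 °C, detection 60 min; Signal: luminescence from split beta-galactosidase complementation, Galacton Star/Emerald II substrate; Controls: DMSO-only wells as negative, 10 nM Apelin-13 as positive control.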
EBI2 conf – confirmation of human EBI2 receptor antagonists; inhibition, % at 5 µM; shares compounds with EBI2 block; EBI2 beta-arrestin luminescence, 7a,25-OHC antagonism; actives 29% (n = 2,400); AID 651997;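 active = inhibition of at least 50%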
EBI2 agonist – activates EBI2, counter-screen for EBI2 antagonists; shares compounds with EBI2 block; EBI2-expressing cells, agonist mode, luminescence, 60 min; 0% vehicle, 100% 7α,25-dihydroxycholesterol control; activation, % at 5 µM; 2,400 tested, under 10 active;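 active = activation of at least 50%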
bGal counter – inhibits E. coli beta-galactosidase, counter-screen for EBI2 antagonists | shares compounds with EBI2 block | purified beta-galactosidase, luminescent Galacton Star, 15 min | inhibition, % at 5 µM | actives 1% (n = 2,400);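 active = replicate-average signal at least 3 plate SD below neutral wells, shown as high inhibition, flagging enzyme-inhibiting false positives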;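 also: higher means stronger loss of beta-gal luminescence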
Hits are given with their value; 0 = inactive; - = no result shown.

SMILES | CXCR6 block | APJ antag | EBI2 block | FXN GAA850 act | CCR6 antag | APJ ag | EBI2 conf | EBI2 agonist | bGal counter
O=C(COc1ccccc1)NNC(=O)c1cc2ccccc2o1 | 0 | 0 | 0 | 0 | 0 | 0 | - | - | -
CCOC(=O)C1=NNC(C(=O)c2ccc(C)cc2)C1c1ccc(OC)cc1 (centres undefined) | 0 | 0 | 0 | 0 | 0 | 0 | - | - | -
CC(=O)NC(=S)Nc1sc2c(c1C(N)=O)CCC(C)C2 (centres undefined) | 38.8 | 0 | 36.7 | 0 | 0 | 0 | 0 | 0 | 0
CCc1nc2ccc(C(=O)NCCOc3ccc(OC)cc3)cn2c1N(C)Cc1ccc(N(C)C)cc1 | 0 | - | 49.1 | 0 | - | - | 0 | 0 | 0
COc1cn(-c2ccccc2)nc1C(=O)OCC(=O)Nc1ccc(C)c(C)c1 | 0 | 0 | 0 | 0 | 0 | 0 | - | - | -
CC(C)c1ccc(C2CC(c3ccc(Br)cc3)=NN2C(N)=S)cc1 (centres undefined) | 0 | 0 | 72.1 | 0 | 0 | 0 | 59.5 | 0 | 0
Cc1ccccc1CN(c1ccc(C(=O)Nc2ccccc2C(=O)NCc2ccco2)cc1)S(C)(=O)=O | 0 | 0 | 57.9 | 0 | 0 | 0 | 0 | 0 | 0
CCOC1=CC2=C(C(=O)C(Cl)=CC2=O)[C@@H]2CN(S(=O)(=O)c3ccc(C)cc3)[C@@H](c3ccccc3)[C@H]12 | 0 | - | 0 | - | - | - | - | - | -
Cc1cc(Cl)c2oc(C(=O)N3CCN(c4cnccn4)CC3)c(C)c2c1 | 0 | - | 53.6 | 0 | - | - | 0 | 0 | 0
CCOC(=O)c1c(Nc2ccccc2)sc(/C=C2\C=Nc3ccccc32)c1O | 0 | 0 | 52.9 | 0 | 0 | 0 | 0 | 0 | 0
O=C(/C=C/c1ccc([N+](=O)[O-])cc1)N1CCN(S(=O)(=O)c2cccs2)CC1 | 0 | 0 | 93 | 0 | 0 | 0 | 63 | 0 | 0
Cc1cc(C)c(S(=O)(=O)N2CCN(C(=O)CCn3nc(C)c(C)c3C)CC2)c(C)c1 | 0 | 0 | 46.6 | 0 | 0 | 0 | 0 | 0 | 0
Cc1cc(F)ccc1C(O)c1ncc(-c2cccc3ccccc23)[nH]1 (centres undefined) | 0 | - | 0 | 0 | - | - | - | - | -
O=C(CSc1nnc(SCc2ccc(Cl)cc2)s1)N/N=C/c1ccc(Cl)cc1Cl | 0 | 0 | 52.4 | 0 | 0 | 0 | 0 | 0 | 0
COc1ccc(N(CC(=O)NCCSCc2ccc(Cl)cc2)S(C)(=O)=O)cc1Cl | 0 | 0 | 45.6 | 0 | 0 | 0 | 0 | 0 | 0
COc1ccc2nc(C)cc(SCC(=O)N/N=C/c3cccc4ccccc34)c2c1 | 0 | 0 | 45.9 | 0 | 0 | 0 | 0 | 0 | 0
O=C(Nc1ccc2ccccc2c1)c1ccc(NS(=O)(=O)c2ccc(Br)s2)cc1 | 0 | 0 | 44.2 | 0 | 0 | 0 | 0 | 0 | 0
O=C(C1=C(O)C(=O)N(CCN2CCOCC2)C1c1cccc(O)c1)c1cc2ccccc2o1 (centres undefined) | 0 | 0 | 0 | 0 | 0 | 0 | - | - | -
COc1cc2ccccc2cc1C(=O)Nc1ccccc1N1CCCC1 | 0 | 0 | 0 | 0 | 0 | 0 | - | - | -
CC(C)(C)OC(=O)N1C[C@H](O)C[C@H]1C(=O)OCC(=O)c1ccc([N+](=O)[O-])cc1 | 0 | 0 | 0 | 0 | 0 | 0 | - | - | -
CCC(C)NC(=O)c1cc(Cl)c(NC(=O)C2=C(C)OCCS2)cc1OC (centres undefined) | 0 | 0 | 0 | 0 | 0 | 0 | - | - | -
COc1ccc2[nH]c3c(c2c1)CCNC3(C)CCc1ccc(Cl)nc1 (centres undefined) | 0 | 0 | 0 | 0 | 0 | 0 | - | - | -
CC[C@]12C(=O)N(C)C[C@H]([C@@H]3C(=O)N(Cc4ccccc4)C(=O)[C@@H]31)N2C(=O)c1ccc(Br)cc1 | 0 | - | 0 | 0 | 0 | - | - | - | -
COc1ccc(/C=N/NC(=O)CSc2nnc(CCCc3ccc(OC)c(C)c3)o2)cc1 | 0 | 0 | 47.3 | 0 | 0 | 0 | 0 | 0 | 0
Cc1[nH]c2ccccc2c1C(=O)/C=C\c1ccccc1Cl | 0 | 0 | 0 | 0 | 0 | 0 | - | - | -
SMILES | CXCR6 block | APJ antag | EBI2 block | FXN GAA850 act | CCR6 antag | APJ ag | EBI2 conf | EBI2 agonist | bGal counter
CCOC1CCCc2oc(-c3ccc(OC)cc3)c(C(=O)NCCCCO)c21 (centres undefined) | 0 | - | 0 | - | - | - | - | - | -
Cc1sc(NC(=O)c2ccco2)c(CN2CCN(c3ccccc3)CC2)c1C | 0 | 0 | 39.8 | 0 | 0 | 0 | 0 | 0 | 0
NC1=NC(=O)/C(=C/c2ccc(Br)cc2)S1 | 0 | 0 | 0 | 0 | 0 | 0 | - | - | -
Cc1ccc2nc(-c3ccccn3)c(N)n2c1 | 0 | - | 0 | - | - | - | - | - | -
O=C(c1ccc(-n2cccc2)cc1)N1CCN(Cc2ccccc2)CC1 | 0 | 0 | 84.4 | 0 | 0 | 0 | 73.0 | 0 | 0
COc1ccccc1N1CCN(C(=O)c2cc(-c3ccc(F)cc3)[nH]c2C)CC1 | 0 | 0 | 95 | 0 | 0 | 0 | 71 | 0 | 0
O=C(ONC1=NCCCCC1)c1cccc([N+](=O)[O-])c1 | 0 | 0 | 0 | 0 | 0 | 0 | - | - | -
O=C(c1ccc(F)cc1)C1CCN(C(=S)NCC2CCCO2)CC1 (centres undefined) | 0 | 0 | 51.1 | 0 | 0 | 0 | 0 | 0 | 0
COc1ccc(N(CC(=O)NCCSc2ccccc2)S(=O)(=O)c2ccccc2)cc1 | 0 | 0 | 88.2 | 0 | 0 | 0 | 59.5 | 0 | 0
COc1cccc2c1C(=O)c1c(O)c3c(c(O)c1C2=O)C[C@@](O)(C(C)=O)C[C@@H]3O[C@H]1C[C@H](N)[C@H](O)[C@H](C)O1 | 0 | - | 0 | 0 | 0 | - | - | - | -
O=C(c1ccncc1)c1ccc(NS(=O)(=O)c2ccc(Br)s2)cc1 | 0 | 0 | 0 | 0 | 0 | 0 | - | - | -
CCCCC1=CC2=CC(=O)C(C)(OC(=O)CC)C(=O)C2=CN1Cc1ccccc1 (centres undefined) | 0 | 0 | 0 | 0 | 0 | 0 | - | - | -
COc1ccc2c(c1)CC/C(=C/c1ccccn1)C2=O | 0 | 0 | 0 | 0 | 0 | 0 | - | - | -
OC(COc1ccc(Cl)cc1)CN1CCC(Cc2ccccc2)CC1 (centres undefined) | 0 | 0 | 59.9 | 0 | 0 | 0 | 0 | 0 | 0
Cc1cccc(OCCN2C(=O)C(=O)c3cccc(C)c32)c1 | 0 | 0 | 0 | 0 | 0 | 0 | - | - | -
CCOC(=O)c1ccc(S(=O)(=O)Nc2cc(S(=O)(=O)Nc3ccc(OC)cc3)ccc2O)cc1 | 0 | 0 | 0 | 0 | 0 | 0 | - | - | -
COc1ccc2[nH]c(C(=O)N3CCN(Cc4ccccc4)CC3)cc2c1OC | 0 | 0 | 52.4 | 0 | 0 | 0 | 0 | 0 | 0
N#Cc1ccc(C(=O)N2CCN(S(=O)(=O)c3ccc(Br)s3)CC2)cc1 | 0 | 0 | 66.3 | 0 | 0 | 0 | 0 | 0 | 0
COc1ccccc1N(CC(=O)NCCSc1ccc(Cl)cc1)S(C)(=O)=O | 0 | 0 | 80.1 | 0 | 0 | 0 | 62.3 | 0 | 0
O=C(/C=C/c1ccc(Cl)cc1)N1CCN(CCN2C(=O)c3cccc4cccc(c34)C2=O)CC1 | 0 | - | 96.7 | 0 | 0 | - | 80.8 | 0 | 0
